rCAG binder: binders of r(CAG) RNA repeats, primary screen, biochemical, fluorescence | r(CAG) RNA repeat, TO-PRO-1 dye displacement fluorescence | inhibition, % at 3 µM | 370,000 tested, 1.3% active | AID 651821, 2012;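 active = inhibition above the plate cutoff, the mean of all test compounds on that plate plus 3 SD, cut at about 35% in these data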;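 note: 0% = DMSO alone and 100% = 100 µM mitoxantrone as full dye displacement; higher means more dye released from RNA so lower well fluorescence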
TAAR1 ag: human TAAR1 agonists, primary screen, Fluo-8 calcium fluorescence, CHO RD-HGA16 cells | vehicle wells 0%, saturating PEA agonist 100% | 360,000 tested, 0.99% active | activation, % at 3 µM;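 active = activation above the mean activation of all test compounds in the run plus 3 SD, cut at about 38% in these data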
Target sequence (Q96RJ0 whole entry, looked up): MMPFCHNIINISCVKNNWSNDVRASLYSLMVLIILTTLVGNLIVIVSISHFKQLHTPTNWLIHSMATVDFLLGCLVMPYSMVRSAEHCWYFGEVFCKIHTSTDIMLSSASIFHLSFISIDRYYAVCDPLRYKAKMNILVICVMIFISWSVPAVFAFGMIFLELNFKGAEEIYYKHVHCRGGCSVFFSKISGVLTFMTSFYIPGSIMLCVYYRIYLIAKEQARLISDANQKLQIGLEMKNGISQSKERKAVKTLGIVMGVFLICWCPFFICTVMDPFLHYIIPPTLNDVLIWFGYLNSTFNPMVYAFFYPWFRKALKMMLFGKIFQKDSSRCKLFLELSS
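Assay system – CHO-derived RD-HGA16 cells with stable Gα16 and human TAAR1 · Compound dosing – one-point dosing at 3 µM (nominal) · Incubation – 17-24 h seeding, 75 min 37 °C dye, 30 min RT · Measured by – kinetic Fluo-8 calcium fluorescence · Control set – DMSO vehicle as 0%, PEA at EC100 as 100% · Repeats – single well for each compound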
TAAR1 antagonist: human TAAR1 antagonists, primary screen, Fluo-8 calcium fluorescence, CHO RD-HGA16 cells. AID 624466, 2012. Trace amine-associated receptor 1 (Homo sapiens), Q96RJ0. inhibition, % at 3 µM. 360,000 tested, 1.5% active. antagonist;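 active = inhibition above a per-plate cutoff, the mean inhibition of test compounds on that plate plus 3 SD, cut at about 49% in these data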;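 note: 0% = DMSO plus EC80 beta-PEA response and 100% = DMSO alone without agonist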
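Assay system: RD-HGA16 CHO cells with stable hTAAR1 and Gα16 / Reagent: EC80 β-phenethylamine stimulus / Doses: 3 µM, single point / Timing: dye loading 75 min at 37 °C, then 30 min room temperature / Measured by: Fluo-8 intracellular calcium dye fluorescence, real-time kinetic reads / Controls: vehicle wells and EC80 agonist wells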
core dimer inh: inhibitors of HCV core protein dimerization, primary screen, biochemical, TR-FRET, high-throughput. TR-FRET GST/Flag-core106 dimerization, 1536-well. inhibition, % at 5 µM. 300,000 tested, 0.33% active. AID 1899, 2009;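 active = inhibition above the mean of all tested compounds plus 3 SD, set per screening campaign, cut at about 45% in these data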
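System: GST/Flag-tagged HCV core106 proteins. Incubation: compound-protein-antibody incubation 4 h at 22.5 °C. Technique: HTRF with 340 nm excitation, 617/671 nm emission. Medium: KF-containing HEPES buffer, pH 7.45, DTT, CHAPS, BSA. Read-out: inhibition (%) from 671 over 617 nm ratio. Also added: Eu(K)-anti-GST 90 ng/mL plus XL665-anti-Flag 1 µg/mL.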
NS3 helicase inh: inhibitors of HCV NS3 helicase, primary screen, biochemical, Cy5 molecular beacon fluorescence; Hepatitis C virus NS3 helicase; NS3 helicase DNA unwinding; inhibition, % at 10.9 µM; 290,000 tested, 0.56% active;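 active = inhibition above the mean of all tested compounds plus 3 SD, set per campaign, cut at about 35% in these data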;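 note: 0% = DMSO wells and 100% = thioflavine S control wells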
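Assay system – hepatitis C virus NS3 helicase domain fragment enzyme · Buffer or medium – MOPS pH 6.5, MgCl2, DTT, Tween20, BSA · Reagent – Cy5/quencher beacon DNA duplex and ATP to start · Compound – single 10.9 µM dose · Timing – 1 h at 25 °C · Technique – Cy5 beacon fluorescence read at start and 1 h · Measure – % inhibition of unwinding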
rCAG binder conf: small molecules binding CAG repeat RNA – biochemical, fluorescence, confirmation; r(CAG) RNA repeat, TO-PRO-1 dye displacement fluorescence; inhibition, % at 3 µM; shares compounds with rCAG binder; 4,300 tested, 70% active;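 active = inhibition above a per-plate cutoff, the mean inhibition of sample wells plus 3 SD, cut at about 35% in these data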;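 note: loss of TO-PRO-1 fluorescence as compound displaces dye from 1x1 AA loop RNA; 0% = DMSO only wells and 100% = 100 µM mitoxantrone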
dCAG dye counter: displacement of TO-PRO-1 from CAG DNA duplex, counter-screen for rCAG RNA repeat binder project, biochemical, fluorescence, TO-PRO-1 dye, d(CAG) DNA oligo | shares compounds with rCAG binder | d(CAG) DNA oligo TO-PRO-1 dye displacement | inhibition, % at 3 µM | 4,300 tested, 94% active | AID 652068, 2013;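 active = inhibition above its plate's cutoff, the mean test-well inhibition plus 3 SD, cut at about 4.8% in these data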;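 note: 0% = DNA dye mix with DMSO and 100% = 100 µM mitoxantrone; hits displace the dye from DNA and so lower well fluorescence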
DNA CAG DR: inhibitors of DNA CAG/GTC TO-PRO-1 complex, dose response, counter-screen for rCAG RNA repeat binder project, biochemical, fluorescence, TO-PRO-1 dye | shares compounds with rCAG binder | DNA CAG/GTC duplex TO-PRO-1 dye displacement fluorescence | IC50, µM | 250 tested, 20% active | AID 686960, 2013; in the data active = IC50 below about 10 µM
* = called active by the depositor; i = inactive; nt = not tested or not shown. The list is not random: actives were taken first. Their share in the collection is about 3.7%.

SMILES | rCAG binder | TAAR1 ag | TAAR1 antagonist | core dimer inh | NS3 helicase inh | rCAG binder conf | dCAG dye counter | others
O=S(=O)(/N=C(/Nc1nc2ccccc2s1)c1ccccc1)c1ccc(F)cc1 | 38* | 3 | 10 | nt | nt | 31 | 6.6*
CCCc1cc(=O)[nH]c(Nc2ccc(OC)c(Cl)c2)n1 | 36* | 21 | 3 | -12 | 17 | 9 | 11*
COC(=O)[C@]12C[C@H](CC(=O)N3CCCC3)C(=O)N(CCc3ccc(OC)c(OC)c3)C1=C[C@H](C(C)(C)C)O[C@@H]2C | -1 | nt | nt | nt | nt | nt | nt
c1ccc(-c2ccc3c(n2)CCCN3Cc2ccccn2)cc1 | 4 | -2 | -7 | nt | nt | nt | nt
NC(=O)Cc1cccc(C(=O)c2ccccc2)c1N | 3 | nt | nt | nt | nt | nt | nt
CN(C(=O)COC(=O)c1cc(NS(=O)(=O)c2cc([N+](=O)[O-])ccc2Cl)ccc1O)C1CCCCC1 | 56* | -3 | 8 | 19 | -6 | 53* | 17*
Cc1cccc(C)c1NC(=O)COC(=O)c1cc(S(=O)(=O)Nc2ccc(Cl)cc2)ccc1O | 11 | 12 | -12 | nt | nt | nt | nt
COc1ccc(CN2C(NC(=O)OCc3ccccc3)=NC3=CC(C)(C)n4c(=O)n(-c5ccccc5)c(=O)n4C32)c(OC)c1 (stereo not drawn) | 19 | nt | nt | nt | nt | nt | nt
Cc1cccc(NC(=O)c2cccc(NC(=O)c3ccco3)c2)c1 | 2 | 8 | 22 | nt | nt | nt | nt
COc1ccc(CN(C)S(=O)(=O)c2nnc(NC(=O)c3cccc(OC)c3)s2)cc1 | 67* | -1 | -10 | 8 | -23 | 58* | 23*
O=C(CCCN1C(=O)/C(=C\c2ccco2)SC1=S)Nc1ccc(O)cc1C(=O)O | 90* | 10 | -47 | 13 | 17 | 78* | 43*
C=CCOC(=O)N[C@H](c1ccccc1)[C@H](C)/C=C/CC(=O)OC | 1 | nt | nt | nt | nt | nt | nt
COc1ccc(-c2cc(C(=O)NN=Cc3cccn3C)[nH]n2)cc1 | 14 | nt | nt | nt | nt | nt | nt
Cc1nc(NCCc2ccc(S(N)(=O)=O)cc2)c2c3c(sc2n1)CCC3 | 6 | 4 | 6 | 7 | 2 | nt | nt
COc1ccc(N2CCN(Cc3nc(-c4ccc(Cl)cc4Cl)no3)CC2)cc1 | -7 | -1 | 5 | 2 | -1 | nt | nt
COc1cccc(NC(=O)CSc2nc3c(oc4ccccc43)c(=O)[nH]2)c1 | 54* | 14 | -11 | 11 | -6 | 45* | 15*
COC(=O)c1sc(NC(=S)NC(=O)c2ccccc2)nc1C | 1 | 12 | -17 | -7 | 18 | nt | nt
O=C(Cc1nnc(NC(=O)Nc2ccc(Cl)cc2)s1)NCc1ccccc1 | 33 | 19 | 30 | 23 | -2 | nt | nt
CC(C)CS(=O)(=O)C1=NN2C(=N)/C(=C\c3ccc(OC(=O)c4ccco4)cc3)C(=O)N=C2S1 | 81* | -2 | -19 | 8 | 36 | 87* | 66*
Cn1c(C(=O)O)c(CC(=O)Nc2ccccc2F)c2ccccc21 | 8 | 4 | -24 | 0 | 11 | nt | nt
Cc1cc(NC(=O)c2ccc(S(=O)(=O)N3CCOCC3)cc2)no1 | -1 | 2 | 3 | -1 | 0 | nt | nt
CN(c1ccc(Cl)cc1)S(=O)(=O)c1nnc(NC(=O)c2ccco2)s1 | 39* | 0 | -4 | 2 | 15 | 27 | 7.4*
COc1ccc2[nH]c3c4c(ccc3c2c1)C(=O)C=CC4=O | 44* | 44* | 77* | nt | 13 | 19 | 15*
COc1cc(/C=C/c2ccc3c(Br)cc(Br)c(O)c3n2)ccc1O | 39* | 5 | -10 | 2 | 24 | 39* | 20*
O=C(COc1ccccc1[N+](=O)[O-])Nc1cccc(C(=O)Nc2ccccc2C(=O)O)c1 | 69* | 2 | -6 | 17 | -6 | 80* | 45*
SMILES | rCAG binder | TAAR1 ag | TAAR1 antagonist | core dimer inh | NS3 helicase inh | rCAG binder conf | dCAG dye counter | others
CCOC1=C/C(=C/c2c(N)n3nc(-c4ccccc4)sc3nc2=O)C=CC1=O | 49* | 10 | 5 | nt | 24 | 59* | 25*
COc1cc(C)c2c(c1C=O)Oc1c(c(C)c(O)c3c1C(O)OC3=O)OC2=O (stereo not drawn) | 54* | 0 | -16 | 3 | 30 | 34 | 7.0*
CCOC(=O)C1=C(C)N=c2s/c(=C\c3ccc(OCC(=O)O)cc3)c(=O)n2C1c1ccc(OC(C)C)cc1 (stereo not drawn) | 64* | 0 | -1 | 23 | 16 | 85* | 55*
CCOC(=O)C1=C(O)/C(=C/c2ccc(OCC(=O)O)c(OC)c2)SC1=Nc1ccc(OCC)cc1 | 38* | 5 | -9 | -4 | 5 | 65* | 21*
CCOC(=O)N1CCN(C(=O)C[C@H]2C[C@@]3(C(=O)OC)C(=C[C@H](COCc4ccccc4)O[C@@H]3C)N(CCc3ccc(OC)c(OC)c3)C2=O)CC1 | 3 | nt | nt | nt | nt | nt | nt
COc1cc(/C=N\Nc2cc(=O)n(C)c(=O)n2C)ccc1O | -1 | 6 | -6 | -12 | 0 | nt | nt
COc1cccc(C2C(C(=O)Nc3ccccc3)=C(C)N=c3s/c(=C/c4ccc(OCC(=O)O)cc4)c(=O)n32)c1 (stereo not drawn) | 72* | 0 | 1 | 6 | 11 | 82* | 50*
CC(C)c1ccc(CC(=O)N2CCC2(C)C(=O)NS(=O)(=O)c2cccc(OC(F)F)c2)cc1 (stereo not drawn) | 35* | 0 | 12 | nt | nt | 27 | 4
NC(Cc1ccc(C(F)(F)F)cc1)c1csc(NC(=O)Nc2ccccc2Cc2ccccc2)n1 (stereo not drawn) | 18 | 21 | 33 | nt | nt | nt | nt
COc1cc(C=C2C(=O)C=CC2=O)ccc1O | 73* | 43* | 37 | nt | nt | 10 | 5.4*
CCS(=O)(=O)Nc1ccc2c(c1)C(=O)N(C)[C@@H]1CC[C@H](CC(=O)NCCOC)O[C@H]1CO2 | 0 | nt | nt | nt | nt | nt | nt
COc1ccc2[nH]c(C(=O)O)c(NS(=O)(=O)c3ccc(F)cc3)c2c1 | 14 | 0 | 6 | 6 | 9 | nt | nt

Assay outcomes (PubChem BioAssay)
